Assay results from ChEMBL document CHEMBL1134847, “Development of orally active nonpeptidic inhibitors of human neutrophil elastase” (J Med Chem, 2001).
≈ marks a conversion by molar mass, not a printed value.

Experiments:
Neutrophil elastase = target: T1, Neutrophil elastase (Homo sapiens, UniProt P08246); experiment: Binding constant derived from inhibition of elastase catalyzed hydrolysis of synthetic substrate
T1 sequence (P08246 whole entry): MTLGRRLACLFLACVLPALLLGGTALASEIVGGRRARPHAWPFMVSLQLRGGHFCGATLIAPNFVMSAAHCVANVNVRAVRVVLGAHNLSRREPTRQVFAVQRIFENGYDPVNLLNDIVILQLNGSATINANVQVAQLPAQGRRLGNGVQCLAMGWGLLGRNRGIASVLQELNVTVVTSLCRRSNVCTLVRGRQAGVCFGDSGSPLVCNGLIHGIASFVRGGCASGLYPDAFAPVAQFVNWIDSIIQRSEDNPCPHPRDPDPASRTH

Cricetinae gen. sp. [1] = experiment: (§1) Inhibition of HNE-induced lung hemorrhage in hamsters after oral administration of 30 mg/kg followed by intratracheal instillation of HNE (10 U/lung); assay type: functional
In short: (§2)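 Hamsters (n = 6-10) were dosed orally 1 h before intratracheal instillation of HNE (10 U/lung). The read-out was inhibition of the HNE-induced lung hemorrhage.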

[2] = Solubility was determined at a pH of 1.2 using first fluid (JP13th); assay type: physicochemical; conditions: pH 1.2
In short: (§3)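 Solubility was measured in μg/mL in four vehicles: JP13th first fluid (pH ca. 1.2), 1/14 M phosphate citrate buffer (pH ca. 4.0), physiological saline (pH ca. 5.5) and 1/14 M phosphate buffer (pH ca. 7.4).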

[3] = Solubility was determined at a pH of […] using 1/14 M phosphate buffer; assay type: physicochemical; conditions: pH 7.4
[4] = Solubility was determined at a pH of 5.5 using physiological saline; assay type: physicochemical; conditions: pH 5.5; in short: as §3
Cricetinae gen. sp. [5] = experiment: Inhibition of HNE-induced lung hemorrhage in hamsters after oral administration followed by intratracheal instillation of HNE (10 U/lung); assay type: functional; in short: as §2
[6] = Solubility was determined at a pH of 4.0 using 1/14 M phosphate citrate buffer; assay type: physicochemical; conditions: pH 4; in short: as §3
Cricetinae gen. sp. [7] = experiment: as §1; assay type: functional, Cricetulus griseus; in short: as §2

**Q.** For `CC(C)[C@H](NC(=O)[C@@H]1Cc2ccccc2N1C(=O)c1c[nH]cn1)C(=O)c1nnc(C(C)(C)C)o1`, which Ki (Neutrophil elastase) is on record?
**A.** Its Ki is 0.0797 µM.

**Q.** And the inhibition in vivo at 30 mg/kg (Cricetinae gen. sp. [1])?
**A.** Its inhibition in vivo at 30 mg/kg is 81%.

**Q.** Which Ki (Neutrophil elastase) does the source give for `CC(C)OC(=O)N1Cc2ccccc2C[C@H]1C(=O)N[C@H](C(=O)c1nnc(C(C)(C)C)o1)C(C)C` here?
**A.** Its Ki is 0.725 µM.

**Q.** What about the inhibition in vivo at 30 mg/kg (Cricetinae gen. sp. [1]) of the same compound?
**A.** The inhibition in vivo at 30 mg/kg was 0%.

**Q.** Which inhibition in vivo at 30 mg/kg (Cricetinae gen. sp. [1]) does the source give for `CC(C)C[C@@H]1NC(=O)N(CC(=O)N[C@H](C(=O)c2nnc(C(C)(C)C)o2)C(C)C)C1=O` here?
**A.** The inhibition in vivo at 30 mg/kg was 0%.

**Q.** For `CCCCc1nnc(C(=O)[C@@H](NC(=O)Cn2c(-c3ccc(F)cc3)ncc(N)c2=O)C(C)C)o1`, which inhibition in vivo at 30 mg/kg (Cricetinae gen. sp. [1]) is on record?
**A.** The inhibition in vivo at 30 mg/kg was 63%.

**Q.** For `CC(C)[C@H](NC(=O)Cn1c(-c2cccnc2)ncc(N)c1=O)C(=O)c1nnc(C(C)(C)C)o1`, which inhibition in vivo at 30 mg/kg (Cricetinae gen. sp. [1]) is on record?
**A.** Its inhibition in vivo at 30 mg/kg is 6%.

**Q.** Which results are given for `CC(C)[C@H](NC(=O)Cn1c(-c2ccccc2)ncc(N)c1=O)C(=O)c1nnc(C(C)(C)C)o1`?
**A.** solubility [2]: > 2000 µg/mL; solubility [3]: 310 µg/mL (≈ 685 µM); solubility [4]: 1010 µg/mL (≈ 2230 µM)

**Q.** For `CC(C)[C@H](NC(=O)CN1C(=O)N[C@H](Cc2c[nH]c3ccccc23)C1=O)C(=O)c1nnc(C(C)(C)C)o1`, which inhibition in vivo at 30 mg/kg (Cricetinae gen. sp. [1]) is on record?
**A.** Its inhibition in vivo at 30 mg/kg is 22%.

**Q.** For `CC(C)C(NC(=O)Cn1c(-c2ccc(F)cc2)ncc(N)c1=O)C(=O)c1nnc(C(C)(C)C)o1` (stereo not given), which ED50 (Cricetinae gen. sp. [5]) is on record?
**A.** Its ED50 is 10 mg/kg.

**Q.** Which ED50 (Cricetinae gen. sp. [5]) does the source give for `Cc1cccc(Cc2nnc(C(=O)[C@@H](NC(=O)Cn3c(-c4ccc(F)cc4)ncc(N)c3=O)C(C)C)o2)c1` here?
**A.** Its ED50 is 13 mg/kg.

**Q.** Which ED50 (Cricetinae gen. sp. [5]) does the source give for `CC(C)[C@H](NC(=O)Cn1c(-c2ccccc2)nccc1=O)C(=O)c1nnc(C(C)(C)C)o1` here?
**A.** The ED50 was 4 mg/kg.

**Q.** With `CC(C)[C@H](NC(=O)Cn1c(-c2ccc(F)cc2)nccc1=O)C(=O)c1nnc(C(C)(C)C)o1` as the compound, how does the ED50 (Cricetinae gen. sp. [5]) read?
**A.** Its ED50 is 6.8 mg/kg.

**Q.** For `CC(C)OC(=O)N1c2ccccc2C[C@H]1C(=O)N[C@H](C(=O)c1nnc(C(C)(C)C)o1)C(C)C`, which Ki (Neutrophil elastase) is on record?
**A.** The Ki was 0.114 µM.

**Q.** With `CC(C)[C@H](NC(=O)COc1cccc(-c2ccccc2)n1)C(=O)c1nnc(C(C)(C)C)o1` as the compound, how does the Ki (Neutrophil elastase) read?
**A.** The Ki was 4.28 µM.

**Q.** What about the inhibition in vivo at 30 mg/kg (Cricetinae gen. sp. [1]) of the same compound?
**A.** The inhibition in vivo at 30 mg/kg was 28%.

**Q.** For `CC(C)[C@H](NC(=O)Cn1c(-c2ccccc2)ncc(N)c1=O)C(=O)c1nnc(C(C)(C)c2ccccc2)o1`, which solubility [2] is on record?
**A.** The solubility was 499 µg/mL (≈ 970 µM).

**Q.** What about the ED50 (Cricetinae gen. sp. [5]) of the same compound?
**A.** The ED50 was 25 mg/kg.

**Q.** And the solubility [6]?
**A.** The solubility was 26 µg/mL (≈ 50.5 µM).

**Q.** What about the solubility [3] of the same compound?
**A.** The solubility was 20 µg/mL (≈ 38.9 µM).

**Q.** For `CC(C)[C@H](NC(=O)Cn1c(-c2ccc(F)cc2)nccc1=O)C(=O)c1nnc(C(C)(C)c2ccccc2)o1`, which inhibition in vivo at 30 mg/kg (Cricetinae gen. sp. [1]) is on record?
**A.** The inhibition in vivo at 30 mg/kg was 61%.

**Q.** For `CC(C)[C@H](NC(=O)Cn1c(-c2ccc(F)cc2)ncc(N)c1=O)C(=O)c1nnc(Cc2ccccc2)o1`, which inhibition in vivo at 30 mg/kg (Cricetinae gen. sp. [1]) is on record?
**A.** The inhibition in vivo at 30 mg/kg was 53%.

**Q.** With `CC(C)[C@H](NC(=O)Cn1c(-c2ccc(F)cc2)ncc(N)c1=O)C(=O)c1nnc(-c2ccccc2)o1` as the compound, how does the inhibition in vivo at 30 mg/kg (Cricetinae gen. sp. [7]) read?
**A.** The inhibition in vivo at 30 mg/kg was 9%.
